Hits are enriched below; roughly 2.2% of the tested compounds scored in any of these assays.
Apaf-1 inh: inhibitors of human Apaf-1 apoptosome, primary screen, biochemical, DEVD-Rh110 fluorescence, uHTS. inhibition, % at 20 µM. hit rate 0.71% among 330,000. AID 489030, 2010. reconstituted apoptosome caspase-3 activity. Apoptotic protease-activating factor 1 (Homo sapiens), O14727; active = inhibition of at least 40% at 20 µM
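Assay system – apoptosome proteins · Medium – Hepes buffer, pH 7.5 · Also added – cytochrome c with DEVD-Rh110 · Timing – 30 min compound preincubation, 50 min activation, room temperature · Detection – Rh110 fluorescence, excitation 480 nm, emission 540 nm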
GSTO1 counter: inhibitors of recombinant GSTO1, primary screen, counter-screen for RBBP9 inhibitor project, biochemical, fluorescence polarization. Glutathione S-transferase omega-1 (Homo sapiens), P78417. activity-based probe fluorescence polarization. inhibition, % at 5.96 µM. hit rate 1.1% among 300,000;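 active = inhibition above the campaign mean inhibition plus 3 SD, cut at about 35% in these data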
PAD4 inh: human PAD4 inhibitors, primary screen, biochemical, fluorescence polarization, 1536-well format; Protein-arginine deiminase type-4 (Homo sapiens), Q9UM07; recombinant PAD4, RCA probe fluorescence polarization; inhibition, % at 6.36 µM; hit rate 0.41% among 330,000; AID 485272, 2010;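 active = percent inhibition above a cutoff equal to the mean of all tested compounds plus 3 SD, cut at about 15% in these data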
SUMO HTRF inh: inhibitors of in vitro SUMOylation cascade, primary screen, biochemical, HTRF, uHTS; SUMO-conjugating enzyme UBC9 (Homo sapiens), P63279; HTRF SUMOylation assay, SAE1/SAE2 + UBC9; inhibition, % at 35 µM; hit rate 0.36% among 290,000; AID 2006, 2009; in the data active = inhibition above about 50%, passing the limit was not always enough
Rin1-Abl PPI inh: inhibitors of Rin1-Abl protein binding, primary screen, biochemical, TR-FRET; Tyrosine-protein kinase ABL1 (Homo sapiens) + Ras and Rab interactor 1 (Homo sapiens), …; inhibition, % at 7.35 µM; hit rate 0.4% among 360,000; AID 588664, 2011; in the data active = inhibition above about 5%, passing the limit was not always enough
UBC13 polyUb: UBC13 polyubiquitin chain formation inhibitors, primary screen, biochemical, TR-FRET, uHTS; hit rate 0.47% among 330,000; Ubiquitin-conjugating enzyme E2 N (Homo sapiens), P61088; AID 485273, 2010; inhibition, % at 20 µM; in the data active = inhibition above about 45%, passing the limit was not always enough
PAD4 confirm: human PAD4 inhibitors, confirmation, biochemical, fluorescence polarization; AID 488796, 2010; shares compounds with PAD4 inh; hit rate 28% among 1,200; inhibition, % at 6.36 µM; recombinant PAD4, RCA probe fluorescence polarization;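 active = mean inhibition across replicates above the hit cutoff set by the earlier primary screen, cut at about 15% in these data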;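 also: inhibitors block active-site labeling by the probe so polarization falls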
Casp3 counter: CASP3 inhibitor validation, counterassay for project on UBE2N polyubiquitination blockers, biochemical, one dose. shares compounds with UBC13 polyUb. Recombinant caspase-3, Caspase-Glo 3/7 luminescence, 60 min. inhibition, % at 20 µM. hit rate 4% among 1,400;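 active = mean inhibition across replicates above about 26%, limit read from the data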
UBC13 confirm: UBC13 polyubiquitination inhibitors, single-point retest, confirmation, biochemical, TR-FRET, single concentration; inhibition, % at 10 µM; hit rate 68% among 1,400; shares compounds with UBC13 polyUb; in the data active = inhibition above about 45%
Apaf-1 inh conf: Apaf-1 inhibitors, single-dose retest, confirmation, biochemical, fluorescence, DEVD-Rh110, 20 µM. reconstituted apoptosome, caspase-3 DEVD-Rh110 fluorescence. shares compounds with Apaf-1 inh. AID 504614, 2011. inhibition, % at 20 µM. hit rate 25% among 1,800;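 active = mean inhibition of at least 40% at 20 µM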
Rh110 interf inh: Rh110 fluorescence interference by putative Apaf-1 inhibitors, confirmation, artefact control for Apaf-1 inhibitor project, biochemical, 20 µM. activation (fluorescence interference), % at 20 µM. shares compounds with Apaf-1 inh. AID 504615, 2011. 1,800 tested, under 10 active. quenched caspase reaction;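 active = signal rise of 40% or more at 20 µM, treated as a fluorescence artifact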
Fluor interf inh: fluorescence interference of Apaf-1 inhibitor hits, dose response, artefact control for Apaf-1 inhibitor project; shares compounds with Apaf-1 inh; fluorescence interference counterscreen, Apaf-1 assay format; IC50, µM; 460 tested, under 10 active; AID 588538, 2011; call rule not given here
A number is an active result; . = inactive; / = no result given.

SMILES	Apaf-1 inh	GSTO1 counter	PAD4 inh	SUMO HTRF inh	Rin1-Abl PPI inh	UBC13 polyUb	PAD4 confirm	Apaf-1 inh conf	Rh110 interf inh	others
Cc1ccc(OC(=O)NC2CCS(=O)(=O)C2)cc1C (configuration not stated)	.	.	.	.	.	.	/	/	/
CN(CCO)c1nc(N)c2c(N)nc3c(c2c1C#N)CC(=O)N3C1CCCC1	98.3	.	15.9	100.6	/	.	.	.	.
Nc1ccc(N2CCOCC2)c2nonc12	84.2	85.8	81.0	98.9	.	.	.	.	.
Cc1cc2cc(CNC(=O)c3ccc(S(=O)(=O)N4CCCCC4)cc3)ccc2n1C	53.3	.	31.1	.	.	.	.	.	.
COc1ccc(C(=O)c2nccc3cc(OC)c(OC)cc23)cc1OC	83.6	/	60.5	/	13.9	.	25.1	43.6	.	Fluor interf inh=.
Cc1nnc(N/N=C/c2cccc(OCc3ccc(Cl)c(Cl)c3)c2)n1N	77.1	46.3	33.5	.	.	.	.	.	.
CC1=NN(c2ccc(Cl)cc2)C(=O)C1C(c1ccccc1O)c1c(C)[nH]n(-c2ccc(Cl)cc2)c1=O (configuration not stated)	97.2	72.2	66.8	.	.	.	.	42.1	.	Fluor interf inh=.
CC(C)CN(C(=O)c1ccco1)C1CCS(=O)(=O)C1 (configuration not stated)	.	.	.	/	.	.	/	/	/
O=C1/C(=C/c2cccnc2)SC(=S)N1c1ccccc1	.	.	.	.	.	.	/	/	/
N#CCCn1[nH]c(-c2ccccc2)cc1=O	71.6	38.7	51.2	69.4	.	.	.	.	.
CN(/N=C/c1ccccc1Cl)c1ncc(Cl)cc1C(F)(F)F	.	.	.	.	.	.	/	/	/
CCOC(=O)C1=C(COC(=O)c2ccc([N+](=O)[O-])s2)NC(=O)NC1C (configuration not stated)	45.7	/	25.6	/	.	.	16.7	.	.
CCC(CN(C)C)Oc1cc(NCc2ccccc2)c2ncn(C(C)C)c2c1 (configuration not stated)	97.9	/	37.7	/	.	.	.	80.4	.	Fluor interf inh=.
O=C(NCCCN1CCOCC1)c1cc2c([nH]c3ccccc32)c(-c2cccc(Br)c2)n1	.	.	46.1	.	.	50.7	31.1	/	/	Casp3 counter=.;UBC13 confirm=.
COc1ccc(NC(=O)Nc2ccc3c(c2)C(=O)N([C@H](C)CO)C[C@H](C)[C@@H](CN(C)C(=O)Nc2c(C)noc2C)O3)cc1	.	/	.	/	.	.	/	/	/
COc1ccc(-n2c(C)cc(/C=N/Nc3nnc(C)n3N)c2C)cc1	52.6	45.9	36.1	.	.	.	.	.	.
Cc1ccc(/C=C2/C(=O)c3ccc(C(=O)O)cc3C2=O)o1	/	/	/	.	.	/	/	/	/
CCCCCn1c(SCC(=O)OCC)nc2cc(C(=O)N3CCC(C(N)=O)CC3)ccc2c1=O	.	.	.	.	.	.	/	/	/
COc1cccc(NC(=O)Cn2c3ccc(OC)cc3c3nc4n(c(=O)c32)CCS4)c1	.	.	.	/	.	.	/	/	/
Cn1cnnc1SCC(=O)NCCc1ccccc1	.	.	.	.	.	.	/	/	/
COc1ccc(CN2C=C3C(=O)C(C)(OC(=O)C4CCCC4)C(=O)C=C3C=C2c2ccsc2)cc1 (configuration not stated)	.	.	.	.	.	.	/	/	/
COc1ccc2ccccc2c1C(O)c1nccn1C (configuration not stated)	40.7	35.7	26.3	.	.	.	39.2	.	.
Cc1ccc(C(=O)OCCOc2cccc(Cl)c2)cc1S(=O)(=O)N1CCOCC1	.	.	.	/	.	.	/	/	/
CN(CC(=O)NC(=O)NCc1ccccc1)CC(=O)Nc1ccc(Cl)c(C(F)(F)F)c1	.	.	.	/	.	.	/	/	/
Cc1[nH][nH]c(=O)c1C(c1ccc(-c2cccc(C(=O)O)c2)o1)c1c(C)[nH][nH]c1=O	77.6	.	33.3	88.5	.	.	.	.	.
SMILES	Apaf-1 inh	GSTO1 counter	PAD4 inh	SUMO HTRF inh	Rin1-Abl PPI inh	UBC13 polyUb	PAD4 confirm	Apaf-1 inh conf	Rh110 interf inh	others
O=C(CSc1nc2ccsc2c(=O)n1NC(=O)c1ccccc1)NCc1ccco1	.	.	.	.	.	.	/	/	/
CC(=O)Nc1ccc(C(=O)CSc2nnc(-c3ccccc3F)n2CCc2ccccc2)cc1	/	/	/	/	.	/	/	/	/
COc1ccccc1C(=O)C1CCCN(C(=O)c2cnn(C(C)C)c2)C1 (configuration not stated)	.	.	.	.	.	.	/	/	/
CCOC(=O)c1ccc(-n2[nH]c(-c3ccccc3)cc2=O)cc1	42.6	36.0	40.0	.	.	.	.	.	.
Cc1[nH]n(-c2ccccc2)c(=O)c1C(c1cccc([N+](=O)[O-])c1O)c1c(C)[nH]n(-c2ccccc2)c1=O	87.8	63.8	64.4	62.4	.	.	.	.	.
O=S(CC(O)c1ccccc1)c1ccccc1 (configuration not stated)	/	/	/	/	.	/	/	/	/
Cc1cc2cc(CNS(=O)(=O)c3ccccc3)ccc2n1C	60.9	.	18.3	.	.	.	.	.	.
O=C1C2C3C=CC(C2C(=O)N1c1ccccc1O)C1C2C(=O)N(c4ccccc4O)C(=O)C2C31 (configuration not stated)	.	.	.	.	.	.	/	/	/
Oc1ccc(C=Nc2cccc3ncccc23)c(O)c1	86.7	.	15.6	.	.	.	.	.	.
